pKi: −log10 of the molar value. Activity calls are given as the source filed them. The calls are words filed in the database; no cut-off is given here. Numbered stars: 1 amine (or outer) side, 2 acyl side, 3 side chain; on linkers, the order of the positions; unused ones are H or OH. Square brackets hold non-standard residues; d marks the D form. Peptide text beside a SMILES is read from it. X1 = O=C([C@@H]1Cc2nc[nH]c2CN1[*:1])[*:2]; Tic = O=C(O)[C@@H]1Cc2ccccc2CN1

The target in data set [1] is T1, Type-1 angiotensin II receptor (Homo sapiens) (UniProt P30556).
T1 sequence (whole entry): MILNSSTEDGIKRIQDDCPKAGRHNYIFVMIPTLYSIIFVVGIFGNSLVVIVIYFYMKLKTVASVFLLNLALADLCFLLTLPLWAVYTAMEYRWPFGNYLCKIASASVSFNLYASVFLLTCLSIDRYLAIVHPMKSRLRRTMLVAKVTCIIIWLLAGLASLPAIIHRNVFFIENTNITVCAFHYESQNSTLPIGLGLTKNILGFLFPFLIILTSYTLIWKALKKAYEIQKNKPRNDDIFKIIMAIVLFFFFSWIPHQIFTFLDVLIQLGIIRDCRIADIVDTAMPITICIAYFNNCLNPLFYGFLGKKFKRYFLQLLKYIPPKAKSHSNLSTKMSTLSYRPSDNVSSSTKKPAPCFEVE
In words: Displacement of [3H]valsartan from human recombinant AT1 receptor expressed in CHO cells at 10 uM after 40 mins by liquid scintillation counting. Format: cell-based. Put shortly: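 Intact CHO-AT1 cells, human AT1 receptor stably expressed, prewashed in PBS, then 15 min in DMEM at 37 °C. Test agent at 10^-5 M with [3H]Valsartan (final 1.5 nM) for 40 min at 37 °C. Nonspecific binding with 1 μM Candesartan. Specific binding reported as percent of control, binding in medium only. Cell-bound radioactivity solubilized in 0.2 M NaOH and counted.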
On the technique in general: In a radioligand displacement assay an active substance lowers the binding of a labelled ligand.

Data set [2] is described as follows: Metabolic stability in CHOK1 cells harboring endogenous IRAP at 0.1 to 10000 nM pretreated for 40 mins by [3H]angiotensin 4 competition binding assay in absence of chelator EDTA and 1, 10-phenantroline. Format: ADME, cell-based, Cricetulus griseus. To be noted: chinese hamster, cho-k1, 40 min, 10 µM. An outline of the steps:
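Membrane homogenates of CHO-K1 cells carrying endogenous IRAP, equivalent to 4×10^5 cells, in 50 mM Tris-HCl pH 7.4 assay buffer. Preincubated 40 min at 37 °C with compound, no chelator added. [3H]Ang IV (final 3 nM) then added for 30 min at 37 °C. Nonspecific binding with 10 μM Ang IV. Filtered on BSA-presoaked GF/B filters and counted. Specific binding given as percent of control.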

For data set [3], the target named is T2, Type-1 angiotensin II receptor (Homo sapiens, UniProt P30556).
T2 sequence (P30556 whole entry): T1 sequence (whole entry)
In words: Displacement of [3H]valsartan from human recombinant AT1 receptor expressed in CHO cells after 40 mins by liquid scintillation counting. Format: cell-based. Put shortly: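 CHO cells stably expressing human AT1 receptor, washed twice in PBS at room temperature, then 15 min in DMEM at 37 °C. Competition with [3H]Valsartan (final 1.5 nM) over a full dose range for 40 min at 37 °C. Nonspecific binding defined with 1 μM Candesartan. Cells washed 3× in cold PBS and lysed in 0.2 M NaOH before scintillation counting. IC50 by nonlinear regression, Ki by Cheng–Prusoff.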

For `CC[C@H](C)[C@H](NC(=O)[C@H](Cc1ccc(O)cc1)NC(=O)[C@@H](N)C(C)C)C(=O)N1Cc2[nH]cnc2C[C@H]1C(=O)N1CCC[C@H]1C(=O)N[C@@H](Cc1ccccc1)C(=O)O` (H-VYI[X1]PF-OH), the outcome in data set [1] was inactive.

For the compound `CC[C@H](C)[C@H](NC(=O)[C@H](Cc1ccc(O)cc1)NC(=O)[C@@H](N)C(C)C)C(=O)N1Cc2ccccc2C[C@H]1C(=O)N1CCC[C@H]1C(=O)N[C@@H](Cc1ccccc1)C(=O)O` (H-VYI[Tic]PF-OH), in data set [1], the outcome was inactive.

Take `CC[C@H](C)[C@H](NC(=O)[C@H](Cc1ccc(O)cc1)NC(=O)[C@@H](N)C(C)C)C(=O)N[C@H]1Cc2c([nH]c3ccccc23)CN(CC(=O)N[C@@H](Cc2ccccc2)C(=O)O)C1=O`: the outcome in data set [1] was inactive. Also, the Stability entry in data set [2] is recorded as “Unstable”.

On to `CC[C@H](C)[C@H](NC(=O)[C@H](Cc1ccc(O)cc1)NC(=O)[C@@H](N)C(C)C)C(=O)N[C@H]1Cc2ccccc2CN(CC(=O)N[C@@H](Cc2ccccc2)C(=O)O)C1=O`, for which the outcome in data set [1] was inactive. Moreover, the Stability result in data set [2] was “Unstable”.

The term pKi denotes the Ki on a negative log10 scale, so that one unit is a factor of ten. Regarding `CC[C@H](C)[C@H](NC(=O)[C@H](Cc1ccc(O)cc1)NC(=O)[C@@H](CN)C(C)C)C(=O)N[C@H]1Cc2ccccc2CN(CC(=O)N[C@@H](Cc2ccccc2)C(=O)O)C1=O`, the result in data set [1] was Active. The Stability result in data set [2] was “Stable”. Besides, in data set [3], the pKi is 6.85.

As for `CC[C@H](C)[C@H](NC(=O)[C@H](Cc1ccc(O)cc1)NC(=O)[C@@H](CN)C(C)C)C(=O)N[C@H]1Cc2c([nH]c3ccccc23)CN(CC(=O)N[C@@H](Cc2ccccc2)C(=O)O)C1=O`, the outcome in data set [1] was inactive. In addition, the Stability result in data set [2] is “Stable”.

The values are drawn from ChEMBL document CHEMBL1154281 (J Med Chem, 2009).
